The values that follow come from ChEMBL document CHEMBL3860044, “The Rational Design, Synthesis, and Antimicrobial Properties of Thiophene Derivatives That Inhibit Bacterial Histidine Kinases” (J Med Chem, 2016).

Each structure is given as a SMILES string. Converted amounts (≈) assume the structure as drawn. The source made the active and inactive calls. No cut-off for these calls is given here.

Series [1] can be described thus: Inhibition of Bacillus subtilis JH642 Hexa-his-tagged PhoR cytoplasmic domain (186 to 589 residues) autophosphorylation expressed in Escherichia coli BL21(DE3) preincubated for 5 mins followed by [gamma-32P] ATP addition measured after 8 to 60 mins by SDS-PAGE based phosphor imaging method. More on the design: species or system Bacillus subtilis subsp. subtilis str. JH642. In outline:
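His6-PhoR purified by Ni-NTA after IPTG induction (1 mM, 16 °C). For IC50: 0.5 µM kinase in Epps pH 8.5, MgCl2, EDTA, glycerol buffer; compound 0–800 µM (two-fold steps), DMSO held constant, 5 min before ATP at 2.5 µM final, cold:hot ratio 1:1. Stopped with SDS loading buffer after 60 min; SDS-PAGE, phosphorimaging, densitometry.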

Series [2] in a line: Inhibition of Enterococcus faecalis Hexa-his-tagged IreK autophosphorylation expressed in Escherichia coli BL21(DE3) preincubated for 5 mins followed by [gamma-32P] ATP addition measured after 15 mins by SDS-PAGE based phosphor imaging method. In outline: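 His6-IreK expressed in E. coli BL21(DE3) with IPTG at 16 °C and purified by Ni-NTA. Autophosphorylation run as for the histidine kinases: 0.5 µM kinase, 2.5 µM ATP with [γ-32P]ATP, compound 0–800 µM added before ATP.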

The next series deals with Bacillus subtilis. The experiment in a line: Inhibition of Bacillus subtilis KinA autophosphorylation.
In series [3] the test system is Staphylococcus aureus. Nature of the series: Antimicrobial activity against methicillin-resistant Staphylococcus aureus USA300 TCH1516 at 20 ug after 20 hrs by disk diffusion assay. Type of series: functional. The note with it: USA300_TCH1516. (In general: In agar diffusion tests the substance spreads into inoculated agar from a disc or well.)
Series [4] has as its system Staphylococcus aureus. Nature of the series: Antimicrobial activity against methicillin-resistant Staphylococcus aureus USA300 TCH1516 after 20 hrs by two fold serial broth dilution method. Format: functional. The note with it: USA300_TCH1516, 20 h. The essentials:
(§1)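 Two-fold serial broth dilution per CLSI in LB, BHI or THB broth, (3–7) × 10⁵ cfu/mL per well, compound 0.5 to 128 µg/mL, 20 h at 37 °C. MIC is the lowest concentration with no growth. For MBC (>99.99% kill), 10 µL from wells without growth are spotted on agar and read the next day as spots with fewer than 5 colonies.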

Series [5] is described as follows: Antimicrobial activity against Streptococcus pyogenes M1 GAS 5448 after 20 hrs by two fold serial broth dilution method. Type of series: functional. The note with it: Streptococcus pyogenes, 5448, 20 h. In outline: (§2)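 2-fold serial broth dilution per CLSI in LB, BHI or THB; inoculum (3–7) × 10⁵ cfu/mL; compound 0.5 to 128 µg/mL; 20 h at 37 °C. MIC taken as lowest concentration with no visible growth. For MBC (>99.99% kill), 10 µL from wells without growth spotted on agar; read next day as spots with fewer than 5 colonies.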

The subject of series [6] is Streptococcus agalactiae. The experiment in a line: Antimicrobial activity against Streptococcus agalactiae COH1 GBS after 20 hrs by two fold serial broth dilution method. Type of series: functional. The essentials: as §2
The subject of another series is Listeria monocytogenes. The experiment in a line: Antimicrobial activity against Listeria monocytogenes 10403S after 20 hrs by two fold serial broth dilution method. Format: functional. The essentials:
as §2

Series [7] deals with Staphylococcus aureus. Nature of the series: Bactericidal activity against methicillin-resistant Staphylococcus aureus USA300 TCH1516 after 20 hrs by two fold serial broth dilution method. Format: functional, USA300_TCH1516. In outline: as §1
In general terms: Broth dilution looks for growth in wells or tubes with falling amounts of substance.

A further series concerns Bacillus anthracis. Nature of the series: Bactericidal activity against Bacillus anthracis 34F2 after 20 hrs by two fold serial broth dilution method. Format: functional. The essentials: as §1
Series [8] relates to Streptococcus agalactiae. The experiment in a line: Bactericidal activity against Streptococcus agalactiae COH1 GBS after 20 hrs by two fold serial broth dilution method. Type of series: functional. The essentials: as §2
The nature of series [9]: Bactericidal activity against Salmonella enterica 14028S after 20 hrs by two fold serial broth dilution method. Format: functional. In outline: as §1
Series [10] has as its system Escherichia coli. Nature of the series: Bactericidal activity against Escherichia coli MG1655 after 20 hrs by two fold serial broth dilution method. Format: functional, K-12 substr. MG1655. In outline: as §1
Series [11] relates to Bacillus subtilis subsp. subtilis str. JH642. The experiment in a line: Bactericidal activity against Bacillus subtilis JH642 assessed as bacterial cell lysis at 50 ug/ml upto 9 hrs. Format: functional. The essentials: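 B. subtilis JH642 grown overnight in LB, diluted into 20 mL LB at OD600 0.05, grown at 37 °C. Compound added at OD600 0.5–0.6. OD600 followed before and after addition over several hours. Vancomycin served as bactericidal control and chloramphenicol as bacteriostatic control.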

Series [12] is described as follows: Hemolytic activity against sheep RBC upto 1 mM after 45 mins. Type of series: ADME, cell-based, Ovis aries. The note with it: erythrocyte, 0.75 h. The essentials:
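Sheep RBCs washed three times in PBS. Reactions held 2% (v/v) RBC, 10% DMSO and 1 mM compound, incubated 45 min at 37 °C with shaking at 100 rpm. No-compound control and H2O (100% lysis) control included. RBCs then removed by centrifugation at 900g, 4 °C.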

For series [13], the system named is Escherichia coli. The experiment in a line: Inhibition of histidine kinase in amoxicillin-resistant Escherichia coli isolate G28 harboring beta-lactamase assessed as adjuvant activity for restoration of cefotaxime induced antibacterial activity by measuring cefotaxime MIC at 50 ug/ml by broth microdilution method (reference value: >16 ug/ml). In outline:
(§3)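 Clinical resistant isolates and quality control strains (S. aureus ATCC 29213, E. coli ATCC 25922) are tested by EUCAST broth microdilution with a 10⁶ bacteria/mL inoculum, in triplicate, with or without a fixed adjuvant concentration. For MBC, the MIC dilution and at least two more concentrated dilutions are plated and CFU/mL counted.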

Series [14] deals with Escherichia coli. The experiment in a line: Inhibition of histidine kinase in cephalosporin-resistant Escherichia coli isolate ARS 108 harboring extended spectrum beta lactamase assessed as adjuvant activity for restoration of cefotaxime induced antibacterial activity by measuring cefotaxime MIC at 50 ug/ml by broth microdilution method (reference value: >16 ug/ml). In outline: as §3

The test system of series [15] is Escherichia coli. The experiment in a line: Inhibition of histidine kinase in ofloxacin-resistant Escherichia coli isolate G02 assessed as adjuvant activity for restoration of ofloxacin induced antibacterial activity by measuring ofloxacin MIC at 50 ug/ml by broth microdilution method (reference value: >16 ug/ml). In outline:
as §3

Series [16] relates to Staphylococcus aureus. Nature of the series: Inhibition of histidine kinase in methicillin-resistant Staphylococcus aureus isolate C1BP13 assessed as adjuvant activity for restoration of penicillin G induced antibacterial activity by measuring penicillin G MIC at 50 ug/ml by broth microdilution method (reference value: >8 ug/ml). In outline: as §3
In series [17] the test system is Escherichia coli. The experiment in a line: Inhibition of histidine kinase in cephalosporin-resistant/ESBL producing Escherichia coli isolate ARS 108 assessed as adjuvant activity for restoration of amoxicillin induced bactericidal activity by measuring amoxicillin MBC at 50 ug/ml by broth microdilution method (reference value: >16 ug/ml). The essentials:
as §3

Series [18] has as its system Staphylococcus aureus. The experiment in a line: Inhibition of histidine kinase in methicillin-resistant Staphylococcus aureus isolate C1BP13 assessed as adjuvant activity for restoration of cloxacillin induced bactericidal activity by measuring cloxacillin MBC at 50 ug/ml by broth microdilution method (reference value: >8 ug/ml). The essentials:
as §3

Series [19] relates to Staphylococcus aureus. Nature of the series: Inhibition of histidine kinase in methicillin-resistant Staphylococcus aureus isolate C1BP13 assessed as adjuvant activity for restoration of penicillin G induced bactericidal activity by measuring penicillin G MBC at 50 ug/ml by broth microdilution method (reference value: >8 ug/ml). The essentials: as §3
Series [20] relates to Staphylococcus aureus. The experiment in a line: Bactericidal activity against methicillin-resistant Staphylococcus aureus USA300 TCH1516 at 50 ug/ml upto 9 hrs. Type of series: functional. The settings on record: USA300_TCH1516. In outline: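 Culture inoculated at OD600 0.05 and grown until OD600 reaches 0.5–0.6, when additives are added; chloramphenicol and vancomycin serve as controls. OD600 is followed before and after addition for several hours. For S. aureus the assay uses fewer time points and a smaller volume.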

For orientation: IC50 means the concentration that inhibits the measured activity by half. Low readings indicate inhibition by little substance, high ones a need for much substance.

Turning to `O=[N+]([O-])c1ccc(-c2ccccc2O)s1`, the IC50 is 123 µM in series [1] and above 800 µM in series [2]. Also, the inhibition result with Bacillus subtilis is “Active”. In addition, the result (with Staphylococcus aureus [3]; in series [11]; with Staphylococcus aureus [20]) was Active. The MIC amounted to 16 µg/mL (≈ 72.3 µM) against Staphylococcus aureus [4]; 10 µg/mL (≈ 45.2 µM) in [5]; 16 µg/mL (≈ 72.3 µM) with Streptococcus agalactiae [6]; 10 µg/mL (≈ 45.2 µM) in the series with Listeria monocytogenes; 0.03 µg/mL with Escherichia coli [13]; 0.03 µg/mL in the series on Escherichia coli [14]. The MIC in the series with Escherichia coli [15] and in the series with Staphylococcus aureus [16] was below 0.015 µg/mL each time. Further, the MBC99.99 with Staphylococcus aureus [7] was 32 µg/mL (≈ 145 µM); in the series on Bacillus anthracis, 16 µg/mL (≈ 72.3 µM); in the series with Streptococcus agalactiae [8], above 32 µg/mL; in series [9], 32 µg/mL (≈ 145 µM); in the series on Escherichia coli [10], 32 µg/mL (≈ 145 µM). Moreover, in [12], the Activity entry was “Non-Toxic”. Further, the MBC with Escherichia coli [17] was above 16 µg/mL; with Staphylococcus aureus [18], above 8 µg/mL; in the series with Staphylococcus aureus [19] it was 4 µg/mL.
